MsrA inhibitor: inhibits bovine methionine sulfoxide reductase A. inhibition, % at 15.5 µM. purified bovine MsrA, absorbance read-out. 360,000 compounds, 0.75% hits;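 further: 0% = vehicle wells with enzyme and 100% = reference inhibitor wells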
DAGLB inh: blocks human DAGLB lipase activity. HEK293T DAGLB membrane lysate, EnzChek fluorogenic substrate. inhibition, % at 5.17 µM. 340,000 compounds, 0.059% hits; in the data active means inhibition above about 34%;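 further: 0% = enzyme with vehicle and 100% = wells lacking enzyme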
Target sequence (Q8NCG7 whole entry, looked up): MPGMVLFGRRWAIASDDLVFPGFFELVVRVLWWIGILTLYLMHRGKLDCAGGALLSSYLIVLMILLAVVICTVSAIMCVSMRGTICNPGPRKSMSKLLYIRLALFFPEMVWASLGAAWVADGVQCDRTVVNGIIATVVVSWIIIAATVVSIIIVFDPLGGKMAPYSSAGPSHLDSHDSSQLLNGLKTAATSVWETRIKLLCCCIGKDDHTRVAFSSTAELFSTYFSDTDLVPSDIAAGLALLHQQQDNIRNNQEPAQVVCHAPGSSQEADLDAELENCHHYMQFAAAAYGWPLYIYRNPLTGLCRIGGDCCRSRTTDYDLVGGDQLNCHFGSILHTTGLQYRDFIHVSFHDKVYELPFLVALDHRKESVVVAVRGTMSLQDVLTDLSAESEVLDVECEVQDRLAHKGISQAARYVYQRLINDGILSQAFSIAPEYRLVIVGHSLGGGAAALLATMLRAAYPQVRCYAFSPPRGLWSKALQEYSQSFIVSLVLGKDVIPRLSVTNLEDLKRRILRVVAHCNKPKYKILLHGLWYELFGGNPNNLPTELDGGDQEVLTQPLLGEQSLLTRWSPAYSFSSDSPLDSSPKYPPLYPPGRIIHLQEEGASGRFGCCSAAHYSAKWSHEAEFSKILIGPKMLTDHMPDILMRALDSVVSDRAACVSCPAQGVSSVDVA
SKN-1 block: C. elegans SKN-1 inhibition | C. elegans VP596 Pgst-4::GFP/RFP ratio, acrylamide-induced, 24 h | inhibition, % at 21.8 µM | 360,000 compounds, 0.49% hits | AID 624304;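 active means interference check ratio from 0.5 to 1.5 plus GFP to RFP signal ratio inhibition reaching or exceeding a fixed threshold, cut at about 30% in these data, passing the limit was not always enough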
MIN6 prolif: inducers of beta-cell replication in MIN6 cells | MIN6 cells proliferation, ATPlite luminescence, 48 h; cells starved in 0.2% serum; 100% = growth in 10% serum | proliferation, % at 10 µM | 330,000 compounds, 0.29% hits | AID 2380;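 active means compounds whose signal lies at least 3.5 SD above the mean of all wells on their plate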;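 further: 0% = DMSO-treated cells in low-serum medium and 100% = 10% serum control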
MsrA act: bovine methionine sulfoxide reductase A activation | purified bovine MsrA, absorbance read-out | activation, % at 10.6 µM | 360,000 compounds, 0.3% hits; in the data active means activation above about 7.5%;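 further: 0% = vehicle and 100% = reference activator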
MT1-MMP act inh: blocks activation of human MT1-MMP; GFP/RFP ratio change, % at 20 µM; HT1080 RFP-PRO-GFP cells, GFP/RFP ratio fluorescence, overnight; percent of plate control window, DMSO zero; 360,000 compounds, 0.061% hits; P50281;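 active means GFP/RFP ratio change of at least 30% with cell ATP level not reduced by more than half and red fluorescence within 50% of control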
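Assay system – RFP-PRO-GFP reporter HT1080 cells · Compound dosing – single dose of 20 µM compound, 1% DMSO final · Incubation – overnight compound exposure at 37 °C · Measure – GFP/RFP fluorescence ratio · Benchmarks – DMSO wells and RFP-L50D-GFP cells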
MsrA inh confirm: bovine MsrA inhibition, confirmed. 2,300 compounds, 41% hits. shares compounds with MsrA inhibitor. inhibition, % at 15.5 µM. purified bovine MsrA, absorbance read-out;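 further: coupled to thioredoxin reductase with NADPH and selenocystamine and DMSO as substrate; 0% = vehicle only and 100% = full effect of reference inhibitor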
The depositor's hits bear a star; nt = not tested or not shown. Most compounds without a hit are left out; they make up all but 1.8% or so of the library. Unless noted, no stated cut-off is given here; in the data, active means inhibition above about 4.5%; inactive means the rest.

SMILES | MsrA inhibitor | DAGLB inh | SKN-1 block | MIN6 prolif | MsrA act | MT1-MMP act inh | MsrA inh confirm
COc1ccc(N=C2CC(C)(C)CC(=O)/C2=C(/O)c2ccccc2)cc1 | 4.9* | 2.7 | -1.4 | 1.7 | -1.6 | 0.4 | 0.8
Cc1cc(C)cc(Nc2ccc([N+](=O)[O-])nc2[N+](=O)[O-])c1 | 18.7* | 1.9 | 22.7 | -1.2 | -1.5 | 2.8 | 16.5*
CCOC(=O)N1CCN(/C=C(\C#N)c2nc3ccccc3s2)CC1 | 7.0* | 1.0 | -11.4 | -2.8 | -15.1 | -20.5 | 5.2*
Cc1cc(C)n2nc(N)c(N=Nc3ccc4c(c3)OCO4)c2n1 | 0.0 | 4.0 | -3.0 | -2.6 | -2.4 | 13.8 | nt
O=C(O)c1cc(N/N=C/c2ccc(OCc3ccccc3)cc2)ccc1Cl | -0.3 | -0.1 | -11.8 | -1.2 | -7.2 | -3.1 | nt
O=C(NCc1ccco1)c1ccc(=O)oc1 | 7.9* | 1.4 | -22.4 | 0.6 | -6.4 | -2.2 | 6.2*
CCN(C[C@H]1N[C@@](CC)(C(=O)OC)[C@H]2C(=O)N(C)C(=O)[C@@H]12)C(=O)C1CCCCC1 | -0.1 | -3.1 | -4.5 | -0.8 | -6.6 | 1.7 | nt
CCn1c(/C=C/c2ccc(O)cc2)nc2ccccc2c1=O | 5.3* | -2.5 | 12.0 | -2.5 | -7.1 | -7.8 | 4.8*
COc1cc(SC)ccc1C(=O)OCC(=O)NCC(C)C | -0.2 | 3.4 | 7.4 | -0.4 | -2.5 | 2.3 | nt
CC(=O)c1cccc(CN2CCCC(C(=O)Nc3ccc(-c4ccco4)cc3)C2)c1 (stereo not drawn) | 1.9 | 2.1 | 22.9 | -3.5 | -2.4 | -6.7 | nt
CN(c1ccccc1)S(=O)(=O)c1cc(C(=O)Nc2ccccc2N2CCOCC2)ccc1Cl | 1.0 | -5.0 | 19.0 | nt | -1.2 | -1.2 | nt
CC1=C(C#N)C(=O)NC(=O)/C1=C\c1ccc(-c2ccc(C)cc2[N+](=O)[O-])o1 | 9.2* | 6.9 | 5.4 | nt | -4.7 | -7.7 | 3.9
O=C(N/N=C/c1cccc(O)c1)c1ccc(-n2cnnn2)cc1 | 1.2 | -0.4 | 0.4 | -2.8 | -1.2 | 1.9 | nt
COc1ccc(-c2cc(-c3ccccc3)nc(=O)[nH]2)cc1 | 5.3* | -1.6 | -4.8 | 0.1 | -5.8 | 2.1 | 3.5
Nc1ccc2c(c1)C(=O)c1ccccc1-2 | -0.1 | 12.4 | 13.9 | 2.5 | -3.1 | 3.0 | nt
Cc1ccc[n+](/C(=C\C(=C=[N-])C#N)C(=O)c2ccc(Cl)cc2)c1 | 4.8* | -1.1 | 0.6 | 2.0 | -5.8 | 2.6 | 5.0*
O=C(N/C(=C/c1ccc(Br)cc1)C(=O)N1CCOCC1)c1ccco1 | 1.5 | -3.4 | -11.3 | 0.8 | -3.2 | -2.0 | nt
CCOC(=O)CSC1=NC(=O)/C(=C\c2ccc(Cl)cc2)S1 | 5.2* | 7.8 | -24.7 | -6.1 | 2.5 | -29.8 | 2.8
Cc1nonc1C1CCCN1Cc1cn[nH]c1-c1ccc(-c2ccccc2)cc1 (stereo not drawn) | 28.7* | 1.6 | 2.5 | -5.2 | -4.9 | -4.7 | 21.7*
O=C(c1cccnc1)N1CCC2CC1c1c(Cl)cccc12 (stereo not drawn) | 1.1 | 0.8 | -13.5 | nt | -8.4 | 3.6 | nt
Oc1[nH]c2ccccc2c1C=NCC1CCCO1 (stereo not drawn) | 6.0* | -1.0 | -2.1 | 0.9 | -8.4 | -2.1 | 3.1
O=C(CN1C(=O)NC2(CCCC2)C1=O)Nc1cc(Cl)ccc1N1CCOCC1 | 0.2 | -0.2 | 6.0 | 1.7 | -0.7 | 1.1 | nt
Cc1cc(C)n2nc(N)c(N=Nc3ccccc3)c2n1 | 5.2* | -2.8 | 6.1 | 2.9 | -2.2 | 2.6 | 3.7
O=C(N/N=C/c1cc(Br)c(O)c(Br)c1)C1CC1 | 5.3* | 2.1 | 5.6 | 0.1 | -4.3 | -2.2 | 4.6*
C/C(=N\NC(=O)c1cccc(C)c1)c1ccc(N2CCOCC2)cc1 | 5.3* | -1.2 | -10.2 | -0.5 | -10.8 | -6.2 | 2.8
SMILES | MsrA inhibitor | DAGLB inh | SKN-1 block | MIN6 prolif | MsrA act | MT1-MMP act inh | MsrA inh confirm
N#C/C(=C\c1ccc(OCc2ccccc2)cc1)C(=O)Nc1nc2c(s1)CCN(Cc1ccccc1)C2 | 0.0 | 0.4 | -10.0 | -4.8 | -10.8 | -17.5 | nt
COc1ccc(CC(=O)N/N=C/c2ccc(-c3cccc(C(=O)O)c3)o2)cc1OC | 5.1* | -0.1 | -0.2 | -2.5 | -6.3 | -5.2 | 4.5
CCN(CC)c1ccc(C(=O)OCC(=O)Nc2ccccc2-c2ccccc2)cc1 | 5.8* | -14.1 | 0.5 | -6.0 | -7.6 | -4.7 | 3.4
Cc1ccc(OCC(=O)N/N=C\c2ccc(-c3cccc(C(=O)O)c3)o2)c(C)c1 | 5.3* | -1.8 | 8.9 | -1.5 | -5.7 | -1.7 | 3.7
C/C(=N\NC(=S)Nc1cccc(C)c1)c1cc2ccccc2o1 | 2.4 | -12.0 | -6.9 | -5.2 | 0.5 | 4.7 | nt
COc1cc(/C=N/Nc2ccnc(=O)[nH]2)ccc1O | 6.9* | -4.5 | -9.6 | -1.8 | -4.7 | 3.2 | 6.3*
CC(C)(C)c1cc[n+](-c2[nH]c(=O)sc2/C=N/N=C(\[O-])c2cccnc2)cc1 | 5.4* | 0.5 | 9.9 | -1.7 | -3.4 | 4.7 | 5.9*
O=C(N/N=C/c1cccs1)c1cccc2cc[nH]c12 | 5.2* | -2.6 | 11.6 | 1.3 | -6.6 | -1.6 | 4.3
CNc1nc(N)c([N+](=O)[O-])c(NCCO)n1 | 5.0* | -0.7 | 0.8 | 0.4 | -5.9 | 0.8 | 4.1
COC(=O)[C@H](CCSC)NC(=O)Nc1cc(OC)cc(OC)c1 | 0.7 | -0.9 | -2.5 | -2.1 | -5.9 | 5.6 | nt
COc1cccc(C2CC(c3ccccc3)Nc3nc(N)nn32)c1 (stereo not drawn) | 0.5 | 0.1 | 4.4 | -3.0 | 1.2 | 0.6 | nt
CN1CCN(C(=O)/C=C/c2ccc3c(c2)OCO3)CC1 | 2.1 | 1.7 | 6.2 | 0.0 | -2.1 | 8.8 | nt
COC(=O)CNC(=O)c1ccc(=O)oc1 | 5.8* | -1.5 | 9.5 | 0.3 | -7.1 | -0.4 | 5.3*
CC1(C)CC(NC(=O)C2CCC(=O)N(C3CC3)C2)CC(C)(C)C1 (stereo not drawn) | -0.3 | 1.0 | -6.9 | -1.1 | -3.7 | 5.8 | nt
O=C(O)c1cccc(-c2ccc(/C=N/NC(=O)C3COc4ccccc4O3)o2)c1 (stereo not drawn) | 4.7* | 0.3 | -10.9 | 0.8 | -10.0 | 4.7 | 2.8
Fc1cnc(N2CCOCC2)nc1N1CCc2ccccc21 | 8.0* | -7.3 | 10.4 | 3.0 | -1.0 | -5.1 | 3.5
CCN(CC)S(=O)(=O)c1ccc(N=Cc2c(C)c(C#N)c(=O)n(C)c2O)cc1 | 5.1* | 2.7 | -2.1 | 0.0 | -1.5 | -1.6 | 7.3*
CCc1ccc(C(=O)NC(CCSC)C(=O)OC)cc1 (stereo not drawn) | 0.5 | -1.8 | -0.9 | -1.6 | -1.4 | 1.5 | nt
COc1ccc(S(=O)(=O)Nc2cc(SCC(=O)O)c(O)c3ccccc23)cc1 | 7.4* | -11.3 | 12.1 | -6.0 | 4.8 | -19.1 | 0.3

High-throughput results (PubChem)
